Series [1] deals with Staphylococcus aureus. The series is described as follows: Antibacterial activity against Staphylococcus aureus ATCC 29213 measured after 16 to 18 hrs. Conditions: time 16-18 hrs. The series is classed as functional. An outline of the steps: (§1)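 Broth microdilution MIC. Strains grown on MHA; a single colony was grown overnight in CA-MHB at 37 °C with shaking for 18–24 h. Cultures were diluted by OD600 to ~10⁶ cfu/mL and exposed to compound at […]. Plates were incubated at 37 °C for 16-18 h. MIC = lowest concentration with no visible growth. Levofloxacin was the reference. Three independent runs, each in duplicate.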

The test system of series [2] is Klebsiella pneumoniae. The series is described as follows: Antibacterial activity against Klebsiella pneumoniae BAA-1705 measured after 16 to 18 hrs. The class given is functional. The following applies: ATCC BAA-1705, time 16-18 hrs. An outline of the steps: as §1
Series [3] in a line: Selectivity index, ratio of CC50 for cytotoxicity against African green monkey Vero cells to MIC for antibacterial activity against Staphylococcus aureus ATCC 29213. The class given is toxicity, cell-based. Conditions: read-out: Selectivity Index. An outline of the steps: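 SI = Vero CC50 (MTT, 72 h) divided by MIC against S. aureus ATCC 29213 (CA-MHB broth microdilution, 16-18 h, 37 °C).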

The test system of series [4] is Mycobacteroides chelonae. The series is described as follows: Antimycobacterial activity against Mycobacterium chelonae ATCC 35752 by broth microdilution method. The series is classed as functional. In outline: (§2)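 Broth microdilution MIC in Middlebrook 7H9 with 10% ADC-Tween-80 (BSA, dextrose, 0.2% glycerol, 0.05% Tween-80). Inoculum ~10⁶ cfu/mL set by OD600. Compounds were twofold serially diluted, 0.0064–0.00005 g/100 mL (DMSO stocks). Presto blue resazurin dye was used as read-out. MIC = lowest concentration inhibiting visible growth. Triplicate runs, each in duplicate.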

Series [5] is described as follows: Cytotoxicity against African green monkey Vero cells assessed as reduction in cell viability measured after 72 hrs by MTT assay. Conditions: chlorocebus sabaeus. The class given is cell-based. In outline:
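Vero cells (ATCC CCL-81), ~10³ cells/well, held 24 h at 37 °C in 5% CO₂. Compound at 100–5 mg/L for 72 h. MTT was added for 4 h, formazan dissolved in DMSO, OD read at 540 nm. CC50 = concentration giving 50% viability reduction. Doxorubicin was the positive control. Triplicate.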
On the technique in general: Tetrazolium dyes change colour on reduction, which living cells bring about.

The test system of series [6] is Mycolicibacterium fortuitum. The series is described as follows: Antimycobacterial activity against Mycobacterium fortuitum ATCC 6841 by broth microdilution method. The series is classed as functional. In outline:
as §2

In series [7] the test system is Escherichia coli. The series is described as follows: Antibacterial activity against Escherichia coli ATCC 25922 measured after 16 to 18 hrs. The following applies: time 16-18 hrs. The class given is functional. An outline of the steps: as §1
Series [8] has as its system Acinetobacter baumannii. The series is described as follows: Antibacterial activity against Acinetobacter baumannii BAA1605 measured after 16 to 18 hrs. The class given is functional. Conditions: time 16-18 hrs. In outline: as §1
The subject of series [9] is Pseudomonas aeruginosa. The series is described as follows: Antibacterial activity against Pseudomonas aeruginosa ATCC 27853 measured after 16 to 18 hrs. The series is classed as functional. Conditions: time 16-18 hrs. In outline: as §1
In series [10] the test system is Mycobacteroides abscessus. The series is described as follows: Antimycobacterial activity against Mycobacterium abscessus ATCC 19977 by broth microdilution method. The series is classed as functional. In outline: as §2
(In general: In broth dilution the organism is exposed to a series of concentrations in liquid medium.)

In series [11] the test system is Mycobacterium tuberculosis. The series is described as follows: Antitubercular activity against Mycobacterium tuberculosis H37Rv ATCC 27294 measured after 7 days by broth microdilution method. The series is classed as functional. The following applies: H37Rv ATCC 27294, 168 h, time 7 day. In outline: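 H37Rv in Middlebrook 7H9 with 10% ADC, 0.2% glycerol, 0.05% Tween-80. Inoculum ~10⁶ cfu/mL set by OD600. Twofold serial dilutions, 0.0064–0.00005 g/100 mL. Incubated at 37 °C for 7 days, then Presto blue resazurin read-out. MIC = lowest concentration inhibiting visible growth. Triplicate runs, each in duplicate.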

Series [12] has as its system Staphylococcus aureus. The series is described as follows: Antibacterial activity against methicillin-resistant Staphylococcus aureus NR10191 measured after 16 to 18 hrs. The series is classed as functional. Conditions: time 16-18 hrs. An outline of the steps: as §1
The subject of series [13] is Staphylococcus aureus. The series is described as follows: Antibacterial activity against methicillin-resistant Staphylococcus aureus NR10186 measured after 16 to 18 hrs. The series is classed as functional. Conditions: time 16-18 hrs. An outline of the steps: as §1
In series [14] the test system is Staphylococcus aureus. The series is described as follows: Antibacterial activity against methicillin-resistant Staphylococcus aureus NR119 measured after 16 to 18 hrs. The series is classed as functional. Conditions: time 16-18 hrs. An outline of the steps:
as §1

For series [15], the system named is Staphylococcus aureus. The series is described as follows: Antibacterial activity against vancomycin-resistant Staphylococcus aureus VRS1 measured after 16 to 18 hrs. The series is classed as functional. Conditions: time 16-18 hrs. An outline of the steps: as §1
The test system of series [16] is Staphylococcus aureus. The series is described as follows: Antibacterial activity against methicillin-resistant Staphylococcus aureus NR100 measured after 16 to 18 hrs. Conditions: time 16-18 hrs. The series is classed as functional. In outline:
as §1

Series [17] deals with Staphylococcus aureus. The series is described as follows: Antibacterial activity against methicillin-resistant Staphylococcus aureus NR10192 measured after 16 to 18 hrs. The series is classed as functional. Conditions: time 16-18 hrs. An outline of the steps:
as §1

Series [18] deals with Staphylococcus aureus. The series is described as follows: Antibacterial activity against methicillin-sensitive Staphylococcus aureus ATCC 29213 measured after 16 to 18 hrs. The series is classed as functional. Conditions: time 16-18 hrs. An outline of the steps: as §1
Series [19] relates to Staphylococcus aureus. The series is described as follows: Antibacterial activity against methicillin-resistant Staphylococcus aureus NR10194 measured after 16 to 18 hrs. The series is classed as functional. Conditions: time 16-18 hrs. In outline:
as §1

The test system of series [20] is Staphylococcus aureus. The series is described as follows: Antibacterial activity against vancomycin-resistant Staphylococcus aureus VRS4 measured after 16 to 18 hrs. The class given is functional. Conditions: time 16-18 hrs. In outline: as §1
The test system of series [21] is Staphylococcus aureus. The series is described as follows: Antibacterial activity against vancomycin-resistant Staphylococcus aureus VRS12 measured after 16 to 18 hrs. Conditions: time 16-18 hrs. The series is classed as functional. An outline of the steps:
as §1

Series [22] has as its system Staphylococcus aureus. The series is described as follows: Antibacterial activity against methicillin-resistant Staphylococcus aureus NR10193 measured after 16 to 18 hrs. The series is classed as functional. Conditions: time 16-18 hrs. An outline of the steps: as §1
Series [23] has as its system Staphylococcus aureus. The series is described as follows: Antibacterial activity against methicillin-resistant Staphylococcus aureus NR10198 measured after 16 to 18 hrs. The series is classed as functional. Conditions: time 16-18 hrs. An outline of the steps: as §1
In series [24] the test system is Staphylococcus aureus. The series is described as follows: Antibacterial activity against methicillin-resistant Staphylococcus aureus NR10129 measured after 16 to 18 hrs. The class given is functional. The following applies: time 16-18 hrs. In outline: as §1

SMILES strings stand for the structures. ≈ marks a conversion by molar mass, not a printed value.

The term MIC denotes the least concentration at which growth counts as inhibited. The term CC50 denotes the concentration at which the toxic effect on the cells reaches its halfway point. With `O=C(Nc1ccc2nc(-c3cnc4c(Cl)cccc4c3)[nH]c2c1)c1ccc(Nc2nc(-c3ccccc3)nc3ccccc23)cc1`, the MIC in [1], in series [2], in [4], in [6], in [7] and in series [8] was more than 64 µg/mL each time. For the same compound, the MIC in series [9] was more than 64 µg/mL; in [10], more than 64 µg/mL; in series [11], 16 µg/mL (≈ 25.9 µM). Besides, the selectivity ratio in series [3] was more than 6.25. Also, in [5], the CC50 at 72 h was more than 100 µg/mL.
In [11], `O=C(Nc1ccc(Nc2nc(-c3ccccc3)nc3ccccc23)cc1)c1cc(Br)ccc1Cl` showed an MIC of 4 µg/mL (≈ 7.55 µM).
As to `CCCCCCCCCC(=O)N[C@@H](Cc1c[nH]c2ccccc12)C(=O)N[C@H](CC(N)=O)C(=O)N[C@@H](CC(=O)O)C(=O)N[C@@H]1C(=O)NCC(=O)N[C@@H](CCCN)C(=O)N[C@@H](CC(=O)O)C(=O)N[C@H](C)C(=O)N[C@@H](CC(=O)O)C(=O)NCC(=O)N[C@H](CO)C(=O)N[C@@H]([C@H](C)CC(=O)O)C(=O)N[C@@H](CC(=O)c2ccccc2N)C(=O)O[C@@H]1C`, the minimal inhibitory concentration (MIC) in [12] stood at 1 µg/mL (≈ 0.617 µM); in series [13] it was 0.5 µg/mL (≈ 0.309 µM); in [14], 1 µg/mL (≈ 0.617 µM); in series [15] it was 1 µg/mL (≈ 0.617 µM); in [16] it was 1 µg/mL (≈ 0.617 µM); in series [17] it was 1 µg/mL (≈ 0.617 µM). Also, the MIC was determined as 1 µg/mL (≈ 0.617 µM) in series [18]; 0.5 µg/mL (≈ 0.309 µM) in series [19]; 0.5 µg/mL (≈ 0.309 µM) in series [20]; 0.5 µg/mL (≈ 0.309 µM) in [21]; 1 µg/mL (≈ 0.617 µM) in series [22]; 0.5 µg/mL (≈ 0.309 µM) in [23]. For the same compound, in series [24], the MIC came to 0.5 µg/mL (≈ 0.309 µM).
As for `Clc1ccc(-c2nc(Nc3ccc(-c4nc5cc(Cl)ccc5[nH]4)cc3)c3ccccc3n2)cc1`, the MIC in series [1], in [2], in series [7], in [8] and in series [9] was more than 64 µg/mL each time.
`O=[N+]([O-])c1ccc2[nH]c(-c3ccc(Nc4nc(-c5ccccc5)nc5ccccc45)cc3)nc2c1`: the MIC in series [1], in series [2], in series [4], in series [6], in series [7] and in [8] was more than 64 µg/mL each time. For the same compound, the figures for the MIC in [9], in [10] and in [11] were more than 64 µg/mL, more than 64 µg/mL and 8 µg/mL (≈ 17.4 µM), respectively. Moreover, in [3], the selectivity ratio is 12.5. The CC50 at 72 h in [5] was 100 µg/mL (≈ 218 µM).
For `O=C(Nc1ccc2nc(C(F)(F)F)[nH]c2c1)c1ccc(Nc2nc(-c3ccccc3)nc3ccccc23)cc1`, the MIC in series [1] was 32 µg/mL (≈ 61 µM); in series [2], more than 64 µg/mL; in series [4] it was more than 64 µg/mL; in series [6], more than 64 µg/mL; in [7], more than 64 µg/mL; in series [8], more than 64 µg/mL. Besides, the minimal inhibitory concentration (MIC) is more than 64 µg/mL in series [9], more than 64 µg/mL in series [10] and 64 µg/mL (≈ 122 µM) in series [11].
As to `CN[C@H](CC(C)C)C(=O)N[C@H]1C(=O)N[C@@H](CC(N)=O)C(=O)N[C@H]2C(=O)N[C@H]3C(=O)N[C@H](C(=O)N[C@H](C(=O)O)c4cc(O)cc(O)c4-c4cc3ccc4O)[C@H](O)c3ccc(c(Cl)c3)Oc3cc2cc(c3O[C@@H]2O[C@H](CO)[C@@H](O)[C@H](O)[C@H]2O[C@H]2C[C@](C)(N)[C@H](O)[C@H](C)O2)Oc2ccc(cc2Cl)[C@H]1O` [VANCOMYCIN], the MIC in [15], in series [20] and in series [21] was more than 64 µg/mL in each case.
In the case of `O=C(Nc1ccc2nc(-c3ccc(Br)cc3F)[nH]c2c1)c1ccc(Nc2nc(-c3ccccc3)nc3ccccc23)cc1`, the minimum inhibitory concentration (MIC) was 64 µg/mL (≈ 102 µM) in [1]; more than 64 µg/mL in series [2]; more than 64 µg/mL in series [4]; more than 64 µg/mL in [6]; more than 64 µg/mL in series [7]; more than 64 µg/mL in [8]. The minimal inhibitory concentration (MIC) in [9], in series [10] and in series [11] was more than 64 µg/mL each time.
Take `Brc1ccc2[nH]c(-c3ccc(Nc4nc(-c5ccccc5)nc5ccccc45)cc3)nc2c1`: the MIC in [1], in [2], in series [7], in series [8] and in series [9] was more than 64 µg/mL in each case.

The values are drawn from ChEMBL document CHEMBL4706624, “Synthesis and evaluation of new quinazoline-benzimidazole hybrids as potent anti-microbial agents against multidrug resistant Staphylococcus aureus and Mycobacterium tuberculosis” (Eur J Med Chem, 2021).
